# High-throughput results (PubChem BioAssay)
# A selection: hits, their analogues and other compounds. The true share with any hit is near 3.8%.
# Beta apoptosis – inhibitors of cytokine-induced beta cell apoptosis, primary screen, luminescence | actives 0.8% (n = 300,000) | INS-1E cytokine-induced death, ATP luminescence, 48 h; percent of positive-control rescue, neutral wells zero | protection from apoptosis, % (test concentration not listed) | AID 435005, 2010;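 active = Every replicate reaches about 75%, or at least half do and their mean reaches it too, limit read from the data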;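 note: 0% = cytokine-treated negative control wells and 100% = positive control rescue; higher means more ATP so stronger rescue from cytokine killing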
# MC4R ag barr – MC4R agonists recruiting beta-arrestin, primary screen, cell-based, luminescence, agonist arm of biased-ligand search | Melanocortin receptor 4 (Homo sapiens), P32245 | U2OS MC4R beta-arrestin complementation; percent of melanotan II response, DMSO zero | activation, % at 8.9 µM | actives 0.98% (n = 360,000);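 active = activation above a per-plate cutoff, the mean activation of sample wells on that plate plus 3 SD, cut at about 8% in these data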
# MC4R antag cAMP – MC4R antagonists of cAMP signaling, primary screen, cell-based, TR-FRET, antagonist arm of biased-ligand search; Melanocortin receptor 4 (Homo sapiens), P32245; MC4R-expressing cells, MTII-stimulated cAMP, LANCE TR-FRET; inhibition, % at 6.5 µM; actives 0.48% (n = 360,000); AID 540295, 2011;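 active = inhibition above its plate's cutoff, the mean of tested wells on that plate plus 3 SD, cut at about 29% in these data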;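 note: 0% = Melanotan II alone and 100% = Melanotan II plus saturating MCL0020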
#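 System: U2OS cells stably expressing human melanocortin 4 receptor (MC4R). Reagent: Melanotan II challenge after compound preincubation. Doses: 6.5 µM. Times: 30-min compound, 1-h challenge, 1-h detection, room temperature. Measured by: TR-FRET with Eu-cAMP and labeled anti-cAMP, 671 nm. Replicates: singlicate.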
# TMEM16A act – TMEM16A chloride channel activators or potentiators, primary screen, cell-based, HTS. Anoctamin-1 (Mus musculus), Q8BHY3. HEK293 TMEM16A/YFP-H148Q/I152L, iodide quench fluorescence; stronger effect = lower value. B-score at 10 µM. actives 0.3% (n = 340,000). AID 623877, 2012;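 active = fluorescence-ratio B-score plate-corrected deviation score at least 3 library SD below zero, with starting fluorescence score within 5 deviations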;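 note: channel opened by trigger with iodide after compound preincubation; score built on the fluorescence ratio of max minus min over baseline; more negative score means more quench and so TMEM16A activation or potentiation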
# TMEM16A inh – TMEM16A chloride channel inhibitors, primary screen, cell-based, HTS; Anoctamin-1 (Mus musculus), Q8BHY3; HEK293 TMEM16A/YFP iodide influx fluorescence, ionomycin; normalized B-score (activity score, 25-100; higher = stronger inhibition) at 10 µM; actives 1.2% (n = 310,000);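 active = ratio plate-corrected score three or more library SD toward inhibition, starting fluorescence score within five deviations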;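 note: score derived from kinetic fluorescence span divided by baseline fluorescence per well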
# CSC inhib – cancer stem cell viability inhibitors, primary screen, luminescence. cancer stem cell-like cells viability. inhibition, % at 7.5 µM. actives 1.1% (n = 300,000). AID 2717, 2010; in the data active = inhibition above about 75%; tested in HMLE shEcad cells
# TMEM16A reconf – TMEM16A chloride channel inhibitors, confirmation, cell-based, re-confirmation. inhibition, % at 10 µM. shares compounds with TMEM16A inh. actives 39% (n = 2,300). HEK293 TMEM16A/YFP-H148Q, iodide quench fluorescence; ionomycin added to raise cell calcium. AID 652189, 2013;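 active = mean duplicate percent inhibition, scaled so buffer wells are 0 and the reference blocker 100, over three buffer SD above buffer mean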
# TMEM16A Ca cntr – calcium mobilization in TMEM16A/YFP HEK293 cells, confirmation, counter-screen for TMEM16A inhibitor project | shares compounds with TMEM16A inh | actives 2% (n = 2,300) | calcium response (% of ionomycin), % at 10 µM | AID 652231, 2013 | Fluo4 calcium mobilization;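 active = duplicate-averaged calcium signal over 20% of the ionomycin maximum, relative to buffer baseline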;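 note: each well's signal is peak minus trough fluorescence divided by its pre-addition baseline; 0% = buffer wells and 100% = ionomycin wells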
# Parental YFP cnt – iodide YFP quench changes in parental YFP-HEK293, counter-screen for TMEM16A inhibitor project, cell-based; 2,300 tested, under 10 active; ionomycin; shares compounds with TMEM16A inh; YFP ratio F(max-min)/F0 at 10 µM; AID 652233, 2013;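 active = yellow fluorescent protein signal ratio exceeding the buffer control mean by over 5 SD of those controls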;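 note: ratio is mean of duplicate wells from kinetic YFP trace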
# ClC-1 rat inh – ClC-1 chloride channel inhibition, selectivity assay for TMEM16A inhibitor project, cell-based, voltage-dependent ClC-1; shares compounds with TMEM16A inh; CHO ClC-1-YFP, iodide influx fluorescence quench; iodide control reads 0, buffer control 100; ratio percent, % at 10 µM; 2,300 tested, under 10 active; AID 652236, 2013;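 active = duplicate-mean ratio percent above the mean of iodide-only control wells, which defines zero, plus 5 of their SD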;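 note: higher percent means stronger block of ClC-1 iodide influx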
# Target sequence (P35524 whole entry, looked up): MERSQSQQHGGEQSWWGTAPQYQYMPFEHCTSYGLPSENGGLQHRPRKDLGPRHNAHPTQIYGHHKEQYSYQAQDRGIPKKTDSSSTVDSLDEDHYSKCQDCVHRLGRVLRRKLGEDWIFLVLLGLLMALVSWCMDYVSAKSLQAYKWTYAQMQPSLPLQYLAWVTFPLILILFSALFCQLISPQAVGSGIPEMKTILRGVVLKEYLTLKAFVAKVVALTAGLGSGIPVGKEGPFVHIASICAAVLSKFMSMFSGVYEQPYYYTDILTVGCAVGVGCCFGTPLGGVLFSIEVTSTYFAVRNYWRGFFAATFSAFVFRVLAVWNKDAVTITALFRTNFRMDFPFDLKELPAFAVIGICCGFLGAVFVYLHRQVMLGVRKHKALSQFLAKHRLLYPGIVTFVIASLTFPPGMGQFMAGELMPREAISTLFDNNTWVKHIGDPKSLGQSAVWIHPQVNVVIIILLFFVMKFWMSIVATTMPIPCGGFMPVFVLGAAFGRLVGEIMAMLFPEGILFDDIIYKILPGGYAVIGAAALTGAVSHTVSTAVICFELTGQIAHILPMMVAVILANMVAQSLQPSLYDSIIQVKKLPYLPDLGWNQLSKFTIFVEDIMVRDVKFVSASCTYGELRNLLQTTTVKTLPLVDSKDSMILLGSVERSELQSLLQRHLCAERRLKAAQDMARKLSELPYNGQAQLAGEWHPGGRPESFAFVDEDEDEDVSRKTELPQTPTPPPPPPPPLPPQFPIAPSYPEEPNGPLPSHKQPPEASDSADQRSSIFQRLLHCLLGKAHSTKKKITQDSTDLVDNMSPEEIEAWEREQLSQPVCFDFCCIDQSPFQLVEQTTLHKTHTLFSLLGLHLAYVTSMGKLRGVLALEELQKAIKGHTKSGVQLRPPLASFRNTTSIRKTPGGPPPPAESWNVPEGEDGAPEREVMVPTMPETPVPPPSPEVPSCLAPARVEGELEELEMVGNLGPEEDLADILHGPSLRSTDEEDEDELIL
# The depositor's hits bear a star; i = inactive; / = no result shown.
SMILES,Beta apoptosis,MC4R ag barr,MC4R antag cAMP,TMEM16A act,TMEM16A inh,CSC inhib,TMEM16A reconf,TMEM16A Ca cntr,Parental YFP cnt,ClC-1 rat inh
N#Cc1c(NC(=O)CSc2ncccn2)oc(-c2ccccc2)c1-c1ccccc1,0,-1,4,i,i,-15,/,/,/,/
COc1ccccc1CC(=O)N1CCCC(CCC(=O)NCc2ccccc2F)C1 (centres undefined),-2,2,-4,i,i,-3,/,/,/,/
Cc1csc(=O)n1CCC(=O)OCC(=O)c1c(N)n(CC(C)C)c(=O)n(C)c1=O,-2,-5,-3,i,i,0,/,/,/,/
Cc1ccccc1-c1nc(CS(=O)(=O)CC(=O)N2CCOCC2)c(C)o1,-2,1,4,i,i,-2,/,/,/,/
FC(F)Oc1ccccc1NC(=S)Nc1cccnc1,-7,-1,24,i,i,4,/,/,/,/
O=C(CSc1nnc(-c2cccs2)o1)N1CCCCC1,-1,1,14,i,i,10,/,/,/,/
Fc1ccc2nc(Nc3nc4c(F)cccc4s3)sc2c1,50,0,2,i,25*,-6,25%*,i,-0.89,-13
CCOC(=O)c1c(C)[nH]c(C)c1C(=O)COC(=O)CCc1ccccc1,-10,1,-1,i,/,-27,/,/,/,/
COc1ccc(-c2ccc(CN3C(CC(C)C)C(=O)N(Cc4cn(CCC5OCCO5)nn4)CCS3(=O)=O)cc2)cc1OC (centres undefined),/,0,11,/,/,/,/,/,/,/
CCOC(=O)c1ccc(NC(=O)N2CCN(c3ccccn3)CC2)cc1,4,-1,-1,i,i,8,/,/,/,/
COc1ccc(C(=O)NCc2ccncc2)cc1S(=O)(=O)NCc1ccc(Cl)cc1,-2,-1,-6,i,/,-5,/,/,/,/
CC1CN(C(=O)CCC(=O)N2CCN(c3cccc(C(F)(F)F)c3)CC2)c2ccccc2O1 (centres undefined),9,2,4,i,25*,21,20%*,i,-0.95,-4
CCOc1ccc(NC(=O)CC2CC(C)(C)OC2=O)cc1 (centres undefined),-4,-1,11,i,i,3,/,/,/,/
COc1ccc(C(O)c2nc(-c3ccccc3OC)cs2)cc1 (centres undefined),/,1,6,/,/,/,/,/,/,/
O=c1oc2cc(O)ccc2cc1S(=O)(=O)c1ccccc1,-9,2,0,i,i,6,/,/,/,/
Cc1ccc(Cl)cc1N1CCN(C(=O)COc2ccc(S(=O)(=O)NC(C)C)cc2)CC1,33,3,11,i,25*,-18,i,i,-0.85,-13
COc1ccc(CN2CCc3c([nH]c4ccccc34)C2)cc1Br,-8,1,-9,i,100*,50,i,i,-1,-4
COC(=O)CNC(c1ccccc1)c1cc(Br)ccc1NC(=O)OCc1ccccc1 (centres undefined),6,-2,3,i,i,-2,i,i,-1,-7
CC(=O)c1ccc(NC(=S)NC(C)CCc2ccccc2)cc1 (centres undefined),2,2,1,i,25*,22,i,i,-1.1,-1
O=C1CC(c2ccco2)Cc2nc(N3CCN(Cc4ccc5c(c4)OCO5)CC3)ncc21 (centres undefined),2,0,2,i,25*,15,i,i,-0.95,-4
